Source: PubChem BioAssay
AP ELISA ortho: alternative pathway complement inhibition, orthogonal assay; Human serum alternative complement pathway, LPS-coated ELISA, C3 deposition; tested in compound mixtures; inhibition, % at 5 µM; hit rate 0.08% among 62,000; AID 1235;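 active = inhibition above 30% in each of the two pooled mixtures holding the compound, so the lower value exceeds 30%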
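Assay system: human serum alternative complement pathway, C3 deposition on LPS-coated wells; Dosing: 5 µM per compound in ten-compound mixtures; Detection: Anti-C3 ELISA, OD 450 nm; Buffer or medium: Mg2+-EGTA GVB++ buffer containing human serum at 1:15 dilution; Timing: 1 h at 37 °C; Replication: two different pools per compound.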
D1 mod: allosterically modulates the human D1 dopamine receptor; P21728; HEK293 D1, CRE-luciferase, dopamine EC30 potentiation; actives deviate in either direction; B-score at 10 µM; hit rate 5.9% among 58,000;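 active = luminescence count or its row- and column-corrected plate score outside the 99.7% band of the plate's sample wells, on either side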
Target sequence (P21728 whole entry, looked up): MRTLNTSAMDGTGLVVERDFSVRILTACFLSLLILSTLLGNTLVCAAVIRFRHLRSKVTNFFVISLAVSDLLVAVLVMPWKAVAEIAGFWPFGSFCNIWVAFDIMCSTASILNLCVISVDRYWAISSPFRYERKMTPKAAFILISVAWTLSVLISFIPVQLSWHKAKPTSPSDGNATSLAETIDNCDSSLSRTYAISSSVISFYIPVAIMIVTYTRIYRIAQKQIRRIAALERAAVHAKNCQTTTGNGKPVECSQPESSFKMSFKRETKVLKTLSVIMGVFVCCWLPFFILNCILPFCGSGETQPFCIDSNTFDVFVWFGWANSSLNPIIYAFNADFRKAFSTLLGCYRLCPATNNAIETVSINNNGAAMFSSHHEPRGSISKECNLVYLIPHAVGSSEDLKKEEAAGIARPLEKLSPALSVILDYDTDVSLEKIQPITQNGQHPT
Htt clearance: mutant huntingtin protein clearance | inhibition, % at 1.5 µM | hit rate 0.42% among 47,000 | HeLa Exon1htt(103Q)mCFP, aggregate imaging; zero = plate's median compound well;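 active = inhibition of aggregate fluorescence above about 70%, also judged a hit by eye on the cell image, limit read from the data, passing the limit was not always enough; inconclusive = no rule stated for this call; inactive = not judged a hit on image review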;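 note: cells exposed to compound for three days before fixation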
M1 antagonist: M1 muscarinic receptor (rat) antagonism. P08482. CHO-M1 cells, Fluo-4 calcium, ACh EC80 antagonist mode; stronger effect = lower value. B-score at 10 µM. hit rate 3.4% among 64,000. AID 628;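 active = calcium fluorescence response, raw or row-and-column corrected B-score, differing from the plate sample mean either way at a set confidence level, mostly lower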
M1 ag: M1 muscarinic receptor agonism | CHO-M1 cells, Fluo-4 calcium fluorescence, agonist mode; stronger effect = higher value | B-score at 10 µM | hit rate 3% among 64,000;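 active = fluorescence rise, raw or as B-score row- and column-corrected plate score, outside the 99.7% band of its plate's samples, either direction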
M1 agonist conf: rat M1 muscarinic agonism, confirmation. fluorescence change (max-min) at 10 µM. hit rate 19% among 1,700. CHO-M1 cells, Fluo-4 calcium fluorescence, agonist mode; actives lie on both sides. shares compounds with M1 ag;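 active = fluorescence change differs from the solvent-only DMSO control mean at a set confidence level in both duplicate runs; inconclusive = differs from solvent-only control mean in just one of two runs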;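 note: an EC20 dose of acetylcholine follows compound addition during the same imaging run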
M4 agonist ctr: counter-screen for M1 agonists: activity at rat M4 receptor | shares compounds with M1 ag | CHO M4/Gqi5 cells, Fluo-4 calcium fluorescence, agonist mode; actives lie on both sides | fluorescence change (max-min) at 10 µM | hit rate 9% among 1,700 | AID 1741;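 active = fluorescence change differing from the plate's solvent-only control wells at 99.7% confidence in both duplicates, whether higher or lower; inconclusive = differs from solvent controls in only one of two duplicates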
Each line names hits and unclear results; the compound was inactive in the other large screens (follow-up assays come after a bar, where shown). Most compounds without a hit are left out; they make up all but 9% or so of the library.

COc1ccc(-n2c(NC(=O)c3ccco3)c(C#N)c3nc4ccccc4nc32)cc1	M1 ag 26.7 (no result: Htt clearance) | M1 agonist conf inactive | M4 agonist ctr inactive
CCOC(=O)c1ccc(NC(=O)c2ccc(C)c(S(=O)(=O)N3CCOCC3)c2)cc1	D1 mod -6.6, M1 antagonist -3.1, M1 ag 16 (no result: Htt clearance) | M1 agonist conf inactive | M4 agonist ctr inactive
Cc1ccc(S(=O)(=O)Nc2ccc(-c3nnc(SCC#N)n3C)cc2)cc1	none (no result: Htt clearance)
Cc1ccc(N2C(=O)C(Cl)=C(NCc3ccccc3)C2=O)c(C)c1	none (no result: AP ELISA ortho, D1 mod, M1 antagonist, M1 ag)
Cn1c(=O)c2c(nc(NCc3ccccc3)n2CCCc2ccccc2)n(C)c1=O	D1 mod -3.06, M1 antagonist 2.48, M1 ag 14.5 | M1 agonist conf inconclusive | M4 agonist ctr inactive
CCOC(=O)Cn1c2ccc(OC)cc2c2nc3ccccc3nc21	M1 ag 19 (no result: Htt clearance) | M1 agonist conf inactive | M4 agonist ctr inactive
C=CCn1c(SCC(=O)NC2CCCCC2)nnc1C(C)NC(=O)c1cccs1 (centres undefined)	none (no result: Htt clearance)
COc1cc(Nc2cc(C)nc3ncnn23)cc(OC)c1	none (no result: Htt clearance)
CCOC(=O)Cc1csc(NC(=O)COc2ccccc2OC)n1	none
CC1=C(C#N)C(=O)NC(C)(C)C1	none
C=CCN1C(c2ccc(OCC)cc2)=CS/C1=C(\C#N)c1nnc2n1CCCCC2	M1 ag 6.64 (no result: Htt clearance) | M1 agonist conf inactive | M4 agonist ctr inactive
O=C(N1CCOCC1)C(F)(F)C(F)(F)C(F)(F)C(F)(F)C(=O)N1CCOCC1	none (no result: Htt clearance)
Cc1cc(C)nc(SCC(=O)NCc2ccco2)n1	M1 ag 2.41 | M1 agonist conf -22.4 | M4 agonist ctr inactive
O=C(c1cnc(N2CCN(c3ncccn3)CC2)c2ccccc12)N1CCN(c2ncccn2)CC1	M1 ag 11.2 | M1 agonist conf inactive | M4 agonist ctr inactive
Cc1ccc(NCc2nnc(SCC(=O)NCCc3ccccc3)n2C)cc1	none (no result: Htt clearance)
COc1ccc(CC(=O)Nc2cccc(-c3nnc(-c4cccc(C)c4)o3)c2)cc1OC	D1 mod -2.7, M1 antagonist -7.3, M1 ag 6.6 (no result: Htt clearance) | M1 agonist conf inactive | M4 agonist ctr inconclusive
CS(=O)(=O)N(Cc1ccc(C(=O)NCCSCc2ccco2)cc1)c1ccccc1	none (no result: AP ELISA ortho, D1 mod, M1 antagonist, M1 ag)
CC(C)CCNC(=O)c1nnc(Cc2ccc(Cl)cc2)o1	none (no result: AP ELISA ortho, D1 mod, M1 antagonist, M1 ag)
COc1ccccc1NC(=O)Cc1nn(C)c(=O)c2ccccc12	M1 ag 2.7 | M1 agonist conf inactive | M4 agonist ctr inconclusive
CC(C)CNS(=O)(=O)c1ccc(CCC(=O)Nc2ccc3c(c2)OCCO3)cc1	none (no result: AP ELISA ortho, D1 mod, M1 antagonist, M1 ag)
COc1cc(Nc2cc(C)nc3ncnn23)cc(OC)c1OC	M1 ag 4.4 (no result: Htt clearance) | M1 agonist conf inconclusive | M4 agonist ctr inactive
Cc1ccc(-c2noc(CCC(=O)NCCCN3CCN(c4ccc(F)cc4)CC3)n2)cc1	D1 mod -5, M1 antagonist -2.6, M1 ag 5.3 | M1 agonist conf inactive | M4 agonist ctr inactive
CCOC(=O)C1CCCN(C(=O)CCC(=O)Nc2ccc3nc(N4CCOCC4)cc(C)c3c2)C1 (centres undefined)	M1 ag 5.4 | M1 agonist conf inconclusive | M4 agonist ctr inactive
O=C(C1CCCN(S(=O)(=O)c2cccc3cccnc23)C1)N1CCN(c2ccc(F)cc2)CC1 (centres undefined)	D1 mod -2.32, M1 ag 2.71 | M1 agonist conf inconclusive | M4 agonist ctr inconclusive
CC(C)N1C(=O)CCC1C(=O)NCc1ccccc1Cl (centres undefined)	none (no result: Htt clearance)
COc1cc2c(cc1OC)C(COc1ccc(F)cc1)N(C(=O)c1ccco1)CC2 (centres undefined)	M1 ag 7.9 (no result: Htt clearance) | M1 agonist conf inactive | M4 agonist ctr inactive
CN1CCCc2cc3c(C(F)(F)F)cc(=O)oc3nc21	M1 antagonist -17.3, M1 ag 429 | M1 agonist conf 2526 | M4 agonist ctr 2146
COc1cc(NS(=O)(=O)c2ccc(C)cc2C)cc(OC)c1OC	M1 ag 4.14 | M1 agonist conf inconclusive | M4 agonist ctr inactive
N#CC1=C(SCc2ccccc2Cl)NC(=O)C(C(N)=O)C1 (centres undefined)	none (no result: Htt clearance)
Cc1c(Br)c([N+](=O)[O-])nn1CC(=O)NCc1cccnc1	none (no result: AP ELISA ortho, D1 mod, M1 antagonist, M1 ag)
O=C(NCc1ccco1)C(Cc1ccccc1)N1C(=O)C2C3C=CC(C3)C2C1=O (centres undefined)	M1 ag 4.53 | M1 agonist conf inconclusive | M4 agonist ctr inactive
COc1cccc(OC)c1NC(=O)Cc1nn(C)c(=O)c2ccccc12	none
COc1ccc(CCN2C(=O)C(O)=C(C(=O)c3ccco3)C2c2cccs2)cc1OC (centres undefined)	none (no result: Htt clearance)
CCC(C)NC(=O)C1CCN(S(=O)(=O)c2ccc(OC)cc2)CC1 (centres undefined)	none (no result: AP ELISA ortho, D1 mod, M1 antagonist, M1 ag)
Cc1ccccc1NC(=O)CCC(=O)OCC(=O)c1ccc(-c2ccccc2)cc1	none (no result: AP ELISA ortho, D1 mod, M1 antagonist, M1 ag)
CCOC(=O)c1ccc(NC(=O)c2cccc(S(=O)(=O)N3CCOCC3)c2)cc1	M1 antagonist -2.9, M1 ag 10 | M1 agonist conf inactive | M4 agonist ctr inconclusive
Cc1ccc(NC(=O)CN2CCCN(S(=O)(=O)c3ccc(Br)s3)CC2)cc1	none (no result: AP ELISA ortho, D1 mod, M1 antagonist, M1 ag)
COc1ccc(CCNC(=O)CSc2nc(O)c(C(C)C)c(=O)[nH]2)cc1OC	none (no result: AP ELISA ortho, D1 mod, M1 antagonist, M1 ag)
COc1ccc(-c2nc(SCC(=O)NCc3ccco3)c(-c3ccccc3)[nH]2)cc1OC	M1 ag 5.81 (no result: Htt clearance) | M1 agonist conf inactive | M4 agonist ctr inactive
CC(C)(CC(=O)N1CCN(c2ccc(Cl)cc2)CC1)CC1=NS(=O)(=O)c2ccccc2N1	M1 antagonist -3.21, M1 ag 11.3 (no result: D1 mod, Htt clearance) | M1 agonist conf inconclusive | M4 agonist ctr inactive
Cc1cc(-n2c(C)cc(C(=O)CSc3ncnc4ccccc34)c2C)no1	D1 mod -3.17, M1 ag 7 (no result: Htt clearance) | M1 agonist conf inactive | M4 agonist ctr inconclusive
O=C(Nc1ccc2nc(-c3ccco3)c(-c3ccco3)nc2c1)N1CCCCCC1	D1 mod -4.5, M1 antagonist -4.6, M1 ag 30 (no result: Htt clearance) | M1 agonist conf 362 | M4 agonist ctr inconclusive
C=CCn1c(SCC(=O)c2ccc(OC)cc2)nnc1C(C)NC(=O)c1cccs1 (centres undefined)	M1 ag -2.82 | M1 agonist conf inconclusive | M4 agonist ctr inactive
CC(=O)N1CCN(c2ccc(NC(=O)COc3ccc(Cl)cc3Cl)cc2)CC1	none (no result: Htt clearance)
Cc1cc(Nc2ccc(Br)c(C)c2)n2nc(C)nc2n1	M1 ag 4.67 (no result: D1 mod, Htt clearance) | M1 agonist conf inconclusive | M4 agonist ctr inactive
CCOc1cc(C2C(C(=O)c3ccc(C)o3)=C(O)C(=O)N2CCc2ccccc2)ccc1O (centres undefined)	none (no result: Htt clearance)
Cc1cccc(NC(=O)c2oc3ccc(S(=O)(=O)N4CCOCC4)cc3c2C)c1C	M1 ag 9.5 | M1 agonist conf inconclusive | M4 agonist ctr inactive
COc1ccc(-c2nn3c(-c4ccncc4)nnc3s2)cc1OC	none (no result: Htt clearance)
CC(C)(C)c1cc(CN2CCN(CCO)CC2)cc(C(C)(C)C)c1O	none
CC(C)C(=O)Nc1cccc(C(=O)Nc2nccs2)c1	none
COc1cccc(N2CCN(Cc3nc(N)nc(Nc4ccccc4)n3)CC2)c1	M1 ag 6.27 | M1 agonist conf inactive | M4 agonist ctr inactive
